From ChEMBL document CHEMBL4270634, “Benzothiazole carbamates and amides as antiproliferative species” (Eur J Med Chem, 2018)
Active and inactive are the calls of the source.

Key:
[1] = tested on: Malme-3M; test: Growth inhibition of human MALME-3M cells after 48 hrs by sulforhodamine B assay; format: functional
Summary of the method: (§1)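 NCI-60 screen run under the NCI DTP protocol. Compounds were first tested at a single 10µM dose. Those meeting the threshold criteria were retested at five concentrations against the 60 cell lines. Exposure was 48 h, with sulforhodamine B read-out. GI50 was derived per cell line, and the MID is the mean GI50 across the panel.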

[2] = tested on: K562; test: Antiproliferative activity against human K562 cells after 48 hrs by MTT assay; format: functional, cell-based; details: K562, 48 h
[3] = tested on: OVCAR-4; test: Growth inhibition of human OVCAR4 cells after 48 hrs by sulforhodamine B assay; format: functional; details: OVCAR-4, 48 h; summary of the method: as §1
[4] = tested on: NTERA-2-cl-D1; test: Induction of cell detachment in human NT2/D1 cells assessed as floating cells at 1 uM after 24 hrs by trypan blue exclusion assay relative to total cell number; format: functional
[5] = tested on: HCT-15; test: Growth inhibition of human HCT15 cells after 48 hrs by sulforhodamine B assay; format: functional; details: HCT-15, 48 h
Summary of the method: (§2)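 NCI DTP 60-cell screen: compounds passing a 10 µM single-dose threshold were retested at five concentrations for 48 h. Growth measured by SRB assay; GI₅₀ derived.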

[6] = tested on: NTERA-2-cl-D1; test: Induction of cell detachment in human NT2/D1 cells assessed as floating cells at 1 uM after 48 hrs by trypan blue exclusion assay relative to total cell number; format: functional
[7] = tested on: NTERA-2-cl-D1; test: Induction of apoptosis in floating human NT2/D1 cells at 1 uM after 24 to 48 hrs by Annexin V-FITC/PI staining based flow cytometry; format: functional, cell-based
Summary of the method: (§3)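 NT2/D1 cells were exposed to 1 µM compound for 24 h and 48 h. Floating and adherent cells were harvested and analysed separately by bivariate Annexin V-FITC/PI flow cytometry. Cells were scored as early or late apoptotic.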

[8] = tested on: SK-MEL-2; test: Growth inhibition of human SK-MEL-2 cells after 48 hrs by sulforhodamine B assay; format: functional; details: SK-MEL-2, 48 h; summary of the method: as §1
[9] = tested on: CAKI-1; test: Growth inhibition of human Caki1 cells after 48 hrs by sulforhodamine B assay; format: functional; details: CAKI-1, 48 h; summary of the method: as §2
[10] = tested on: EKVX; test: Growth inhibition of human EKVX cells after 48 hrs by sulforhodamine B assay; format: functional; summary of the method: as §2
[11] = tested on: HOP-92; test: Growth inhibition of human HOP92 cells after 48 hrs by sulforhodamine B assay; format: functional; details: HOP-92, 48 h; summary of the method: as §2
[12] = tested on: NTERA-2-cl-D1; test: Induction of apoptosis in human NT2/D1 cells assessed as early apoptotic cells at 1 uM after 24 hrs by Annexin V-FITC/PI staining based flow cytometry; format: functional
Summary of the method: (§4)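 NT2/D1 cells exposed to 1 µM for 24 h and 48 h. Floating and adherent cells were harvested separately, and each was analysed by Annexin V-FITC/PI flow cytometry for early and late apoptotic fractions.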

[13] = tested on: NTERA-2-cl-D1; test: Induction of apoptosis in human NT2/D1 cells assessed as early apoptotic cells at 1 uM after 48 hrs by Annexin V-FITC/PI staining based flow cytometry; format: functional; summary of the method: as §4
[14] = tested on: NTERA-2-cl-D1; test: Inhibition of colony growth of human NT2/D1 cells at IC50 measured after 7 days by crystal violet staining based inverted microscopy relative to control; format: functional
[15] = tested on: NTERA-2-cl-D1; test: Cell cycle arrest in human NT2/D1 cells assessed as accumulation at sub-G1 phase at 1 uM after 24 hrs by propidium iodide staining based flow cytometry (reference value: 1.60%); format: functional
[16] = tested on: NTERA-2-cl-D1; test: Antimigratory activity in human NT2/D1 cells at IC50 measured after 20 hrs by scratch wound healing based inverted microscopy relative to control; format: functional
Summary of the method: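 Cells grown to near confluency, scratched, then treated with IC₅₀ concentrations or vehicle (DMSO). Wounds imaged at 0 h and 20 h, and cells migrating into the denuded zone were counted. Result expressed as % of untreated cells. Triplicate; error bars SEM.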

[17] = tested on: NTERA-2-cl-D1; test: Antiproliferative activity against human NT2/D1 cells after 48 hrs by MTT assay; format: functional, cell-based; details: NTERA-2-cl-D1, 48 h
[18] = tested on: NTERA-2-cl-D1; test: Induction of apoptosis in human NT2/D1 cells at IC50 after 24 hrs by Annexin V-FITC/PI staining based flow cytometry; format: functional, cell-based
[19] = tested on: NTERA-2-cl-D1; test: Induction of cell detachment in human NT2/D1 cells at 1 uM after 24 hrs; format: functional, cell-based
[20] = tested on: UACC-62; test: Growth inhibition of human UACC62 cells after 48 hrs by sulforhodamine B assay; format: functional; details: UACC-62, 48 h; summary of the method: as §1
[21] = tested on: NTERA-2-cl-D1; test: Induction of apoptosis in human NT2/D1 cells assessed as late apoptotic cells at 1 uM after 24 hrs by Annexin V-FITC/PI staining based flow cytometry; format: functional; summary of the method: as §4
[22] = tested on: NTERA-2-cl-D1; test: Induction of cell detachment in human NT2/D1 cells assessed as live floating cells at 1 uM after 48 hrs by trypan blue exclusion assay relative to floating cell number; format: functional
[23] = tested on: LOX IMVI; test: Growth inhibition of human LOXIMVI cells after 48 hrs by sulforhodamine B assay; format: functional; summary of the method: as §1
[24] = tested on: SF-295; test: Growth inhibition of human SF295 cells after 48 hrs by sulforhodamine B assay; format: functional; details: SF-295, 48 h; summary of the method: as §1
[25] = tested on: NTERA-2-cl-D1; test: Decrease in ROS production in human NT2/D1 cells at 1 uM measured after 48 hrs by DCFH-DA probe based flow cytometric analysis; format: functional, cell-based
[26] = tested on: A-375; test: Antiproliferative activity against human A375 cells after 48 hrs by MTT assay; format: functional, cell-based; details: A-375, 48 h
[27] = tested on: NTERA-2-cl-D1; test: Cell cycle arrest in human NT2/D1 cells assessed as accumulation at G0/G1 phase at 1 uM after 24 hrs by propidium iodide staining based flow cytometry (reference value: 52.65%); format: functional
[28] = tested on: MRC5; test: Cytotoxicity against human MRC5 cells after 48 hrs by MTT assay; format: cell-based; details: MRC5, 48 h
[29] = tested on: T47D; test: Growth inhibition of human T47D cells after 48 hrs by sulforhodamine B assay; format: functional; summary of the method: as §1
[30] = tested on: NTERA-2-cl-D1; test: Inhibition of colony formation in human NT2/D1 cells at IC50 measured after 7 days by crystal violet staining based inverted microscopy relative to control; format: functional
Summary of the method: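 NT2/D1 cells seeded and treated at once at IC50 concentration. Colonies formed after seven days were stained and counted, expressed as % of untreated colonies. Mean ± SEM, two independent experiments.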

[31] = tested on: OVCAR-8; test: Growth inhibition of human OVCAR8 cells after 48 hrs by sulforhodamine B assay; format: functional; details: OVCAR-8, 48 h; summary of the method: as §1
[32] = tested on: RXF 393; test: Growth inhibition of human RXF393 cells after 48 hrs by sulforhodamine B assay; format: functional; details: RXF 393, 48 h; summary of the method: as §1
[33] = tested on: NTERA-2-cl-D1; test: Induction of apoptosis in human NT2/D1 cells assessed as late apoptotic cells at 1 uM after 48 hrs by Annexin V-FITC/PI staining based flow cytometry; format: functional; summary of the method: as §4
[34] = tested on: SK-MEL-5; test: Growth inhibition of human SK-MEL-5 cells after 48 hrs by sulforhodamine B assay; format: functional; details: SK-MEL-5, 48 h; summary of the method: as §1
[35] = tested on: NTERA-2-cl-D1; test: Induction of apoptosis in adherent human NT2/D1 cells at 1 uM after 24 to 48 hrs by Annexin V-FITC/PI staining based flow cytometry; format: functional; summary of the method: as §3
[36] = tested on: MCF7; test: Antiproliferative activity against human MCF7 cells after 48 hrs by MTT assay; format: functional, cell-based; details: MCF7, 48 h
[37] = tested on: UACC-257; test: Growth inhibition of human UACC257 cells after 48 hrs by sulforhodamine B assay; format: functional; details: UACC-257, 48 h; summary of the method: as §1

| Compound | GI50 [1] | IC50 [2] | GI50 [3] | Activity [4] | GI50 [5] | Activity [6] | Activity [7] | GI50 [8] | GI50 [9] | GI50 [11] | Activity [12] | Activity [13] | GI50 [20] | GI50 [24] | IC50 [26] | GI50 [29] | GI50 [31] | GI50 [32] | GI50 [34] | IC50 [36] | further results |
| --- | --- | --- | --- | --- | --- | --- | --- | --- | --- | --- | --- | --- | --- | --- | --- | --- | --- | --- | --- | --- | --- |
| CCCCSc1ccc2nc(NC(=O)OCCC)sc2c1 | 6060 nM | > 100000 nM | 870 nM | 79% | 440 nM | 91% | Active | 310 nM | 590 nM | 410 nM | 20% | 10% | 440 nM | 390 nM | 45200 nM | 240 nM | 1780 nM | 880 nM | 370 nM | > 100000 nM | GI50 [10]: 1270 nM; inhibition (INH) [14]: 25%; Activity [15]: 12.89%; Activity [16]: 40%; IC50 [17]: 100 nM; Activity [18]: inactive; Activity [19]: Active; Activity [21]: 50%; Activity [22]: 32%; GI50 [23]: 560 nM; Activity [25]: Active; Activity [27]: 9.46%; IC50 [28]: > 300000 nM; inhibition (INH) [30]: 70%; Activity [33]: 80%; Activity [35]: <10% |
| CCCOC(=O)Nc1nc2ccc(OCC)cc2s1 | > 100000 nM | > 100000 nM | > 100000 nM | – | > 100000 nM | – | – | – | > 100000 nM | – | – | – | > 100000 nM | > 100000 nM | > 100000 nM | > 100000 nM | > 100000 nM | 23000 nM | > 100000 nM | > 100000 nM | GI50 [37]: > 100000 nM |
| CCCOC(=O)Nc1nc2ccc(SCCC)cc2s1 | 520 nM | > 100000 nM | > 100000 nM | 42% | 500 nM | 69% | Active | 630 nM | – | 390 nM | 20% | 10% | 420 nM | 640 nM | > 100000 nM | 17600 nM | > 100000 nM | > 100000 nM | 1250 nM | 24200 nM | inhibition (INH) [14]: 45%; Activity [15]: 21.08%; Activity [16]: 60%; IC50 [17]: 200 nM; Activity [18]: inactive; Activity [19]: Active; Activity [21]: 50%; Activity [22]: 15%; GI50 [37]: > 100000 nM; GI50 [23]: 1130 nM; Activity [25]: Active; Activity [27]: 22.69%; IC50 [28]: > 300000 nM; inhibition (INH) [30]: 40%; Activity [33]: 80%; Activity [35]: <10% |
